Data published in ChEMBL document CHEMBL4342435, “Synthesis of novel 4-Boc-piperidone chalcones and evaluation of their cytotoxic activity against highly-metastatic cancer cells” (Bioorg Med Chem Lett, 2020).
Converted amounts (≈) assume the structure as drawn. The source made the active and inactive calls. The calls are words filed in the database; no cut-off is given here.

What was measured:
[1] = Selectivity index, ratio of GI50 for human CCD-18Co cells to GI50 for human COLO205 cells
[2] = system: COLO 205; test: Growth inhibition of human COLO205 cells incubated for 72 hrs by CellTiter-Glo luminescent cell viability; format: functional; details: COLO 205, 72 h
[3] = Selectivity index, ratio of GI50 for human CCD-18Co cells to GI50 for human LoVo cells
[4] = system: LoVo; test: Growth inhibition of human LoVo cells incubated for 72 hrs by CellTiter-Glo luminescent cell viability; format: functional
[5] = Cytotoxicity against human CCD-18Co cells assessed as reduction in cell viability incubated for 72 hrs by CellTiter-Glo luminescent cell viability; format: cell-based
[6] = system: PC-3; test: Growth inhibition of human PC3 cells incubated for 48 hrs by MTS assay; format: functional; details: PC-3, 48 h
Procedure, shortened: (§1)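 MTS viability on PC3 and 22RV1 prostate cancer cells after 48h incubation. […] DMSO control. Triplicates (N=3). One-way ANOVA with Dunnett's test, mean ± SEM, P<0.05.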

[7] = system: CWR22R; test: Growth inhibition of human 22Rv1 cells incubated for 48 hrs by MTS assay; format: functional; details: 22Rv1, 48 h; procedure, shortened: as §1
[8] = system: CWR22R; test: Antiproliferative activity human 22Rv1 cells assessed as reduction in Ki67 protein level at GI50 incubated for 48 hrs by DAPI staining based immunofluorescence assay; format: functional, cell-based
[9] = system: COLO 205; test: Induction of apoptosis in human COLO205 cells at GI50 incubated for 24 hrs by Annexin V-FITC/Hoechst/propidium iodide staining based cell counting method (reference value: 10.7%); format: functional
[10] = system: COLO 205; test: Induction of apoptosis in human COLO205 cells assessed as activation of caspases 7 at GI50 by fluorescent inhibitor probe FAM-DEVD-FMK staining based fluorescence assay (reference value: 15.3%); format: functional; set-up: scale not given: the % may be the effect or the level left
Procedure, shortened: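 COLO-205 cells treated at the concentrations listed in the GI50 table. Active caspases 3 and 7 labelled with the fluorescent inhibitor probe FAM-DEVD-FMK and read by flow cytometry. Untreated negative control, camptothecin positive control. Triplicate (N=3), P<0.05 versus vehicle.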

[11] = Inhibition of TNFalpha-induced NFkappaB activation in human HEK293 cells preincubated for 16 hrs followed by TNFalpha addition and measured after 6 hrs by luminescence based assay; format: cell-based
[12] = system: PC-3; test: Antiproliferative activity human PC3 cells assessed as reduction in Ki67 protein level at GI50 incubated for 48 hrs by DAPI staining based immunofluorescence assay; format: functional, cell-based

SMILES | RatioGI50 [1] | GI50 [2] | RatioGI50 [3] | GI50 [4] | GI50 at 72 h [5] | GI50 [6] | GI50 [7] | Activity [8] | Activity [9] | Activity [10] | IC50 [11] | Activity [12]
CC(C)(C)OC(=O)N1C/C(=C\c2cccc(O)c2)C(=O)/C(=C/c2cccc(O)c2)C1 | 0.5 | 11.7 µg/mL (≈ 28.7 µM) | 1.6 | 4.1 µg/mL (≈ 10.1 µM) | 6.4 µg/mL (≈ 15.7 µM) |  |  |  |  |  |  | 
COc1cc(/C=C/C(=O)/C=C/c2ccc(O)c(OC)c2)ccc1O | 0.8 | 19.4 µg/mL (≈ 59.4 µM) | 1.5 | 10 µg/mL (≈ 30.6 µM) | 15.1 µg/mL (≈ 46.3 µM) | 24.8 µg/mL (≈ 76 µM) | 22.7 µg/mL (≈ 69.6 µM) | Active |  |  |  | 
COc1cc(/C=C2\CN(C(=O)OC(C)(C)C)C/C(=C\c3ccc(O)c(OC)c3)C2=O)ccc1O | 0.7 | 27.4 µg/mL (≈ 58.6 µM) | 1.9 | 9.6 µg/mL (≈ 20.5 µM) | 18.3 µg/mL (≈ 39.1 µM) |  |  |  |  |  |  | 
COc1ccc(/C=C2\CN(C(=O)OC(C)(C)C)C/C(=C\c3ccc(OC)cc3OC)C2=O)c(OC)c1 | 1.4 | 0.84 µg/mL (≈ 1.7 µM) |  | 2 µg/mL (≈ 4.04 µM) | 1.2 µg/mL (≈ 2.42 µM) |  |  |  | 62% | 35.7% |  | 
CC[C@@]1(O)C(=O)OCc2c1cc1n(c2=O)Cc2cc3ccccc3nc2-1 [CAMPTOTHECIN] |  |  |  |  |  |  |  |  | 37.3% | 59.3% |  | 
CC(C)(C)OC(=O)N1C/C(=C\c2ccccc2C(F)(F)F)C(=O)/C(=C/c2ccccc2C(F)(F)F)C1 | 1.7 | 4.5 µg/mL (≈ 8.8 µM) | 1.7 | 4.6 µg/mL (≈ 8.99 µM) | 7.6 µg/mL (≈ 14.9 µM) |  |  |  | 35% | 31.5% | 27.2 µg/mL (≈ 53.2 µM) | 
CC(=O)O[C@@]12CO[C@@H]1C[C@H](O)[C@@]1(C)C(=O)[C@H](O)C3=C(C)[C@@H](OC(=O)[C@H](O)[C@@H](NC(=O)OC(C)(C)C)c4ccccc4)C[C@@](O)([C@@H](OC(=O)c4ccccc4)[C@H]21)C3(C)C [DOCETAXEL ANHYDROUS] |  |  |  |  |  | 0.009 µg/mL (≈ 0.0111 µM) | 0.006 µg/mL (≈ 0.00743 µM) | Active |  |  |  | Active
COc1cc(/C=C/C(=O)CC(=O)/C=C/c2ccc(O)c(OC)c2)ccc1O [CURCUMIN] |  | 12.7 µg/mL (≈ 34.5 µM) |  | 4.3 µg/mL (≈ 11.7 µM) | 7.2 µg/mL (≈ 19.5 µM) | 13.8 µg/mL (≈ 37.5 µM) | 14.3 µg/mL (≈ 38.8 µM) | Active |  |  | 7.7 µg/mL (≈ 20.9 µM) | Active
CC(C)(C)OC(=O)N1C/C(=C\c2ccc(O)cc2)C(=O)/C(=C/c2ccc(O)cc2)C1 | 0.3 | 20.9 µg/mL (≈ 51.3 µM) | 1.8 | 3.5 µg/mL (≈ 8.59 µM) | 6.4 µg/mL (≈ 15.7 µM) | 22.9 µg/mL (≈ 56.2 µM) | 17.1 µg/mL (≈ 42 µM) | Active |  |  |  | Active
CC(C)(C)OC(=O)N1C/C(=C\c2ccccc2)C(=O)/C(=C/c2ccccc2)C1 | 0.4 | 34.7 µg/mL (≈ 92.4 µM) | 2 | 6.1 µg/mL (≈ 16.2 µM) | 12.4 µg/mL (≈ 33 µM) |  |  |  |  |  |  | 
